Columns and labels:
Settings in all cases: stereoisomer not certain
OR51I2 (Homo sapiens) = biological target: T1, OR51I2 (Homo sapiens) (UniProt Q9H344)
T1 sequence (whole entry): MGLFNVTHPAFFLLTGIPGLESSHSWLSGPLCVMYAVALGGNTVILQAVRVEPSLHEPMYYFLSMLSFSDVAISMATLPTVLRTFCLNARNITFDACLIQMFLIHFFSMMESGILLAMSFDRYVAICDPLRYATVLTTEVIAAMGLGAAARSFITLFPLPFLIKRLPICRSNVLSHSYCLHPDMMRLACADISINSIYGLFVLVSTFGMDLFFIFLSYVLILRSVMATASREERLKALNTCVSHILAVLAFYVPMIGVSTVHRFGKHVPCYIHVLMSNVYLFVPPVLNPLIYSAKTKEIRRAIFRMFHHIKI
Summary of the method: (§1)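 Each receptor–molecule pair is labelled responsive or non-responsive (inactive) according to whether the original authors judged the measured signal statistically different from baseline. The data were taken from the main text and supplementary material of published papers and checked for typos and inconsistencies. Assay methods differed by source, with transient luciferase assays in mammalian cell lines being common.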

OR51J1 (Homo sapiens) = biological target: T2, OR51J1 (Homo sapiens) (UniProt Q9H342)
T2 sequence (whole entry): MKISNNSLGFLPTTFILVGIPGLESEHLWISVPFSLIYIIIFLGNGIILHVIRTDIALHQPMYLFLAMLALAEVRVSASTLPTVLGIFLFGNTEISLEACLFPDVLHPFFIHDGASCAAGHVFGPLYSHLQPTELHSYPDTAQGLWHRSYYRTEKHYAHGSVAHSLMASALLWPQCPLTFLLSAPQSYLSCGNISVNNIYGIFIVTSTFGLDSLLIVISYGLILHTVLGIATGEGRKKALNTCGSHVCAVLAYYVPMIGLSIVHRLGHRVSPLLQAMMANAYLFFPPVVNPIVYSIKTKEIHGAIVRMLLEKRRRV
Summary of the method: as §1

OR51L1 (Homo sapiens) = biological target: T3, OR51L1 (Homo sapiens) (UniProt Q8NGJ5)
T3 sequence (whole entry): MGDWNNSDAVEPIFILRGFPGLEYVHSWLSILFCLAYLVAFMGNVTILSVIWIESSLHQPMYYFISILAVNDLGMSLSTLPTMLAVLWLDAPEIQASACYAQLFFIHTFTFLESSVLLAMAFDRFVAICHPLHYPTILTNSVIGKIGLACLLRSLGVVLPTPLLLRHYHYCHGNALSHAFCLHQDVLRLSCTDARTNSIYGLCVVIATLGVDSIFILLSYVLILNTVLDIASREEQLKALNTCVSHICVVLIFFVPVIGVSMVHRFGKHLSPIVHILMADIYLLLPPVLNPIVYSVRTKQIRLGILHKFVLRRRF
Summary of the method: as §1

OR51M1 (Homo sapiens) = biological target: T4, OR51M1 (Homo sapiens) (UniProt Q9H341)
T4 sequence (whole entry): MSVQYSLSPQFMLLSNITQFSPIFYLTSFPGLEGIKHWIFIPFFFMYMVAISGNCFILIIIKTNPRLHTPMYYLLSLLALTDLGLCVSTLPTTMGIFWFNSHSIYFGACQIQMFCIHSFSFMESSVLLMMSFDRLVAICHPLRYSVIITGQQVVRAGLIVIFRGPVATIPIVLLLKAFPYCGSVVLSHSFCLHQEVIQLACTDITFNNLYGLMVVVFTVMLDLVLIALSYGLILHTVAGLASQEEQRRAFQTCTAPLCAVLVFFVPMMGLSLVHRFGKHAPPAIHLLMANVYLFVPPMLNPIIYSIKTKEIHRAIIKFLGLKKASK
Summary of the method: as §1

OR51Q1 (Homo sapiens) = biological target: T5, OR51Q1 (Homo sapiens) (UniProt Q8NH59)
T5 sequence (whole entry): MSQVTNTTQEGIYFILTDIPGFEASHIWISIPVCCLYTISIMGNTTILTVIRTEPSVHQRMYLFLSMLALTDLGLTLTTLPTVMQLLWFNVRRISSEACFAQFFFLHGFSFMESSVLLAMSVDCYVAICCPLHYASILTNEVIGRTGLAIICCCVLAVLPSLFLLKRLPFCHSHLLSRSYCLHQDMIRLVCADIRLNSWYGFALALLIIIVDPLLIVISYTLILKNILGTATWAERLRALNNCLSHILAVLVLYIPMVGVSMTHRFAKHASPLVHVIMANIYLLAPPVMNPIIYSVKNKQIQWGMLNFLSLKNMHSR
Summary of the method: as §1

OR51S1 (Homo sapiens) = biological target: T6, OR51S1 (Homo sapiens) (UniProt Q8NGJ8)
T6 sequence (whole entry): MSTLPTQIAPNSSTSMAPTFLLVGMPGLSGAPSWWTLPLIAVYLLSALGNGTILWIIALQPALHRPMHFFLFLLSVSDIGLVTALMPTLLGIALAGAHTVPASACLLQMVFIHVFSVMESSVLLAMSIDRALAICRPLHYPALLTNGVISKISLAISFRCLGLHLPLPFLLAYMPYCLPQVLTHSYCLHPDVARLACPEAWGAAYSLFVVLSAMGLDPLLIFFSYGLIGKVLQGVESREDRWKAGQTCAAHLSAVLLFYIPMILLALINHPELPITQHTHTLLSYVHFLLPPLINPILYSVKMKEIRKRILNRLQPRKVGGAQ
Summary of the method: as §1

OR51V1 (Homo sapiens) = biological target: T7, OR51V1 (Homo sapiens) (UniProt Q9H2C8)
T7 sequence (whole entry): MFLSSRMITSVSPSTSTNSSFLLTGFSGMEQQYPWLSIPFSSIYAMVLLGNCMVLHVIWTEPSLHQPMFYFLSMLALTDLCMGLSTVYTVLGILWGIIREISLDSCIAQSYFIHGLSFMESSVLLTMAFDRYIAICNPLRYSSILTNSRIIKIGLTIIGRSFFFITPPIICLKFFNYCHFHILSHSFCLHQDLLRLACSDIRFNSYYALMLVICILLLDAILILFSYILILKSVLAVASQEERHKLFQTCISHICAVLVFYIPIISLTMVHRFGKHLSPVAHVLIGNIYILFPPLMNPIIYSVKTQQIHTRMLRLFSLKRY
Summary of the method: as §1

OR52A1 (Homo sapiens) = biological target: T8, OR52A1 (Homo sapiens) (UniProt Q9UKL2)
T8 sequence (whole entry): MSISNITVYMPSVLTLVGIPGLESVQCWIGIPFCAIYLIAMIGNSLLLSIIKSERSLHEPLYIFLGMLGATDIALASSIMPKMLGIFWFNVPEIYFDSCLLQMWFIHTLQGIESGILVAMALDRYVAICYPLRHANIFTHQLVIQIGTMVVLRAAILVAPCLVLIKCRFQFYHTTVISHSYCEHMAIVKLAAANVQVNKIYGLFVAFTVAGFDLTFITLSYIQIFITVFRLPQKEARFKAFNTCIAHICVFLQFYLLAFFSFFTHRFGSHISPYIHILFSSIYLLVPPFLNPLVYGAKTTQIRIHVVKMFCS
Summary of the method: as §1

OR52A5 (Homo sapiens) = biological target: T9, OR52A5 (Homo sapiens) (UniProt Q9H2C5)
T9 sequence (whole entry): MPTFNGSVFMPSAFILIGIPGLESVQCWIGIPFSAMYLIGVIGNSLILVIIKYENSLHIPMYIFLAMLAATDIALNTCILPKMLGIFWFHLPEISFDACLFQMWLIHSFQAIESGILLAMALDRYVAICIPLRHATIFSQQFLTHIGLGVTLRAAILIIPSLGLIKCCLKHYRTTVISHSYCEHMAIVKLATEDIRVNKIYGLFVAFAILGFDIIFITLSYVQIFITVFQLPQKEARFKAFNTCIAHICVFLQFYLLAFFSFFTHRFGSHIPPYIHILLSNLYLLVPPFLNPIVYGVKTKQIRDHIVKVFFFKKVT
Summary of the method: as §1

OR52B2 (Homo sapiens) = biological target: T10, OR52B2 (Homo sapiens) (UniProt Q96RD2)
T10 sequence (whole entry): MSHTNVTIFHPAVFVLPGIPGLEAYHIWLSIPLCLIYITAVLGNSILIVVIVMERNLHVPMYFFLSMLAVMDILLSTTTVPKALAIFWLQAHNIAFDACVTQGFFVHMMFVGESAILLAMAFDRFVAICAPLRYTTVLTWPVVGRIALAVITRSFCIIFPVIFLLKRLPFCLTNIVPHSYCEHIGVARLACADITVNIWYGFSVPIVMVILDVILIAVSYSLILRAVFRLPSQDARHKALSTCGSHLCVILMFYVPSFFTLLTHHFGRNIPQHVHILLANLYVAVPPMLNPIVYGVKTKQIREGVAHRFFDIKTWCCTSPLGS
Summary of the method: as §1

OR52B4 (Homo sapiens) = biological target: T11, OR52B4 (Homo sapiens) (UniProt Q8NGK2)
T11 sequence (whole entry): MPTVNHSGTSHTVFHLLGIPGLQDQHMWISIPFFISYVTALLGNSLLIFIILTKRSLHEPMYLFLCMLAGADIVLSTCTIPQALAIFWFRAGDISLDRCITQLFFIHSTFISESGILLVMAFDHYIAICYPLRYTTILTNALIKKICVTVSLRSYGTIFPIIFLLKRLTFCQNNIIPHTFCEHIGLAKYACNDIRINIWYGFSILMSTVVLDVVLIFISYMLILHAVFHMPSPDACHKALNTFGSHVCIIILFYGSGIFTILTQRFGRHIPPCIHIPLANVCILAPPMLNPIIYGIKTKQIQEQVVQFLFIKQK
Summary of the method: as §1

OR52B6 (Homo sapiens) = biological target: T12, OR52B6 (Homo sapiens) (UniProt Q8NGF0)
T12 sequence (whole entry): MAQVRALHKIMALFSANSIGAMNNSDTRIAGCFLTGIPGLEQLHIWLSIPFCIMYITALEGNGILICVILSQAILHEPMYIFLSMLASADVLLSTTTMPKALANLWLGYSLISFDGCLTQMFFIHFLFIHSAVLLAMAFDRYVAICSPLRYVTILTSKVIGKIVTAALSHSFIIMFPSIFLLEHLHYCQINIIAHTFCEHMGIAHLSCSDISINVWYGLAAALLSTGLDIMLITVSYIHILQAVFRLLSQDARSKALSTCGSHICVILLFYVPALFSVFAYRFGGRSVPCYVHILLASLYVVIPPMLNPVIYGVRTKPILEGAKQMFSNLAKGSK
Summary of the method: as §1

OR52D1 (Homo sapiens) = biological target: T13, OR52D1 (Homo sapiens) (UniProt Q9H346)
T13 sequence (whole entry): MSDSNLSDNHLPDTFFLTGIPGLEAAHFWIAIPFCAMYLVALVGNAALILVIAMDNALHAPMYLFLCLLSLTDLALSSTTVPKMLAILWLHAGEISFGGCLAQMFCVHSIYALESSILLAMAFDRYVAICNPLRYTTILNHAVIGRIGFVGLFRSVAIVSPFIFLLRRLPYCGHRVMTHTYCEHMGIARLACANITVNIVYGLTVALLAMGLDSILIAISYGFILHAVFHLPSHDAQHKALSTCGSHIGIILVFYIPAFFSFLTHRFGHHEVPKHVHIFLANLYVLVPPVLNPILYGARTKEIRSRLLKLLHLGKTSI
Summary of the method: as §1

OR52E1 (Homo sapiens) = OR52E1 (Homo sapiens) (UniProt Q8NGJ3)
Sequence of OR52E1 (Homo sapiens) (Q8NGJ3 whole entry): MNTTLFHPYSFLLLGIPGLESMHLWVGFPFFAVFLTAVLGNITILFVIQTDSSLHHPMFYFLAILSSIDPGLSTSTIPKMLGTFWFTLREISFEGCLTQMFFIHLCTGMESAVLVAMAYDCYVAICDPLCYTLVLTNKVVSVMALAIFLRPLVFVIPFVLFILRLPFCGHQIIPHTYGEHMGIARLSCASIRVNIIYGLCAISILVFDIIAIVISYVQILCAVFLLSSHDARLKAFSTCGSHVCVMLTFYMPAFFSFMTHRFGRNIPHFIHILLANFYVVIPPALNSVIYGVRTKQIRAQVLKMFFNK
Summary of the method: as §1

OR52E2 (Homo sapiens) = OR52E2 (Homo sapiens) (UniProt Q8NGJ4)
Sequence of OR52E2 (Homo sapiens) (Q8NGJ4 whole entry): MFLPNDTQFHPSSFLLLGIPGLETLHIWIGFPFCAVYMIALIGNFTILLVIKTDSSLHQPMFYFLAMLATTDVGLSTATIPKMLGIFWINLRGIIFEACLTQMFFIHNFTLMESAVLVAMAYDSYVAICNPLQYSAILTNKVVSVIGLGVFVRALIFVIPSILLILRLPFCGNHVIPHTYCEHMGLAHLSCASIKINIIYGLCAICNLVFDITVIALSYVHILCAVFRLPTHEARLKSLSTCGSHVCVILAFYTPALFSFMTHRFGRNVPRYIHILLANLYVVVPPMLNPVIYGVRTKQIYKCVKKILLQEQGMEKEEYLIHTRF
Summary of the method: as §1

OR52E4 (Homo sapiens) = OR52E4 (Homo sapiens) (UniProt Q8NGH9)
Sequence of OR52E4 (Homo sapiens) (Q8NGH9 whole entry): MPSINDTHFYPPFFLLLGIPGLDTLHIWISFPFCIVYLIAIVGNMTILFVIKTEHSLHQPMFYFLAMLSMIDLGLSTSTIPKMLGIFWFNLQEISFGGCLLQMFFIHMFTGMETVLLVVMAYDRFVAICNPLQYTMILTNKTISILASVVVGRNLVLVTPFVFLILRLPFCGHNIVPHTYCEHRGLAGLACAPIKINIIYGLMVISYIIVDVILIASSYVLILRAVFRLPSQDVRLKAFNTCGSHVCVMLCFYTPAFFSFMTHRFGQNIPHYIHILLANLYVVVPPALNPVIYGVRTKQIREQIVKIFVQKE
Summary of the method: as §1

OR52E6 (Homo sapiens) = OR52E6 (Homo sapiens) (UniProt Q96RD3)
Sequence of OR52E6 (Homo sapiens) (Q96RD3 whole entry): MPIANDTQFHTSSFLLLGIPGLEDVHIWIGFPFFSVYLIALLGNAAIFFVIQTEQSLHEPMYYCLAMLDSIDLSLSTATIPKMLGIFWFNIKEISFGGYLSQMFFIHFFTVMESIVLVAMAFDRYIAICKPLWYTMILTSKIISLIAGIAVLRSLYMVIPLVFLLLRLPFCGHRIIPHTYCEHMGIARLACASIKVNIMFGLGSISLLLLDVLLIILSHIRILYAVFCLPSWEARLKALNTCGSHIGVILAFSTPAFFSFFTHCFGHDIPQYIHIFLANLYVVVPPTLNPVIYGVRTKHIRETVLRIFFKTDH
Summary of the method: as §1

Measured: odorant receptor agonist call;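 note: active if original authors judged signal statistically different from baseline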

CC1=C(O)C(=O)C(C)O1 (stereo not given)
inactive: OR51I2 (Homo sapiens) | OR51J1 (Homo sapiens) | OR51L1 (Homo sapiens) | OR51M1 (Homo sapiens) | OR51Q1 (Homo sapiens) | OR51S1 (Homo sapiens) | OR51V1 (Homo sapiens) | OR52A1 (Homo sapiens) | OR52A5 (Homo sapiens) | OR52B2 (Homo sapiens) | OR52B4 (Homo sapiens) | OR52B6 (Homo sapiens) | OR52D1 (Homo sapiens) | OR52E1 (Homo sapiens) | OR52E2 (Homo sapiens) | OR52E4 (Homo sapiens) | OR52E6 (Homo sapiens)

CC(=O)Oc1ccccc1
inactive: OR51L1 (Homo sapiens)

COc1cc(C(=O)O)ccc1O
inactive: OR51L1 (Homo sapiens)

CCC(=O)C(=O)CC
inactive: OR51L1 (Homo sapiens)
